# Data taken from ChEMBL document CHEMBL5136969, “A niclosamide-tobramycin hybrid adjuvant potentiates cefiderocol against P. aeruginosa” (2021).
# Activity calls are given as the source filed them.
# Experiments:
# Acinetobacter baumannii [1] = test: Antibacterial activity against Acinetobacter baumannii LAC-4 assessed as potentiation of cefiderocol antibacterial activity by measuring FIC after 18 hrs by microbroth dilution method; type: functional
# Procedure, shortened: (§1)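 Checkerboard in Mueller-Hinton broth: cefiderocol 2-fold diluted on one axis, adjuvant 2-fold on the other. Overnight cultures were adjusted to 0.5 McFarland in saline, diluted 1:50 in MHB, and inoculated at about 5 × 10^5 CFU/mL. Incubation was 18 h at 37 °C. Turbidity was read visually and confirmed at 590 nm. FIC index = FIC of antibiotic + FIC of adjuvant; ≤0.5 synergy, >4 antagonism.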
# Pseudomonas aeruginosa [2] = test: Potentiation of cefiderocol-induced antibiotic activity against MDR clinical isolate Pseudomonas aeruginosa PA259 assessed as MIC fold reduction at 8 ug/ml after 18 hrs by microbroth dilution method; type: functional, organism-based; settings: dose 8.0 µg/ml
# Procedure, shortened: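 Initial screen in MHB using a fixed 8 μg mL−1 of adjuvant combined with each antibiotic under 2-fold dilution. Broth microdilution used about 5 × 10^5 CFU/mL at 37 °C for 18 h, with visible turbidity read and confirmed at 590 nm. Fold-potentiation = antibiotic MIC alone ÷ antibiotic MIC with adjuvant.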
# Acinetobacter baumannii [3] = test: Antibacterial activity against Acinetobacter baumannii AB031 assessed as reduction in bacterial growth after 18 hrs in presence of cefiderocol by microbroth dilution method; type: functional; procedure, shortened: as §1
# Pseudomonas aeruginosa [4] = test: Potentiation of ceftolozane-induced antibiotic activity against MDR clinical isolate Pseudomonas aeruginosa PA260 assessed as MIC fold reduction at 8 ug/ml after 18 hrs by microbroth dilution method; type: functional, organism-based; settings: dose 8.0 µg/ml
# Procedure, shortened: (§2)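 Adjuvant held at a fixed 8 μg/mL while the antibiotic was 2-fold serially diluted in Mueller-Hinton broth (MHB), per CLSI microbroth dilution. Overnight cultures were adjusted in saline to 0.5 McFarland, then diluted 1:50 in MHB to about 5 × 10^5 CFU/mL final, and incubated 18 h at 37 °C. MIC was the lowest concentration with no visible turbidity, confirmed at 590 nm. Fold potentiation = MIC alone / MIC with adjuvant.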
# Pseudomonas aeruginosa [5] = test: Antibacterial activity against MDR clinical isolate Pseudomonas aeruginosa PA262 assessed as reduction in bacterial growth after 18 hrs by microbroth dilution method; type: functional
# Procedure, shortened: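 CLSI broth microdilution. Overnight cultures were adjusted in saline to 0.5 McFarland, diluted 1:50 in Mueller-Hinton broth (MHB), and inoculated at about 5 × 10^5 CFU/mL. Agents were 2-fold serially diluted in MHB, mixed 1:1 with inoculum, and held at 37 °C for 18 h. MIC was the lowest concentration with no visible turbidity, confirmed at 590 nm.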
# Pseudomonas aeruginosa [6] = test: Antibacterial activity against colistin-resistant clinical isolate Pseudomonas aeruginosa PA91433 assessed as potentiation of cefiderocol antibacterial activity by measuring FIC index after 18 hrs by microbroth dilution method; type: functional
# Procedure, shortened: (§3)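 Checkerboard in MHB (iron-replete, not iron-depleted CAMHB). Cefiderocol was 2-fold serially diluted along one axis and the adjuvant along the other. Inoculum was 0.5 McFarland diluted 1:50, about 5 × 10^5 CFU/mL final. Incubation was 18 h at 37 °C, with turbidity read visually and confirmed at 590 nm. FIC was the MIC in combination over the MIC alone for each agent, and the FIC index was their sum. Cut-offs were ≤0.5 synergy, >0.5–4 additive, >4 antagonism.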
# Pseudomonas aeruginosa [7] = test: Antibacterial activity against MDR clinical isolate Pseudomonas aeruginosa PA88949 assessed as reduction in bacterial growth after 18 hrs by microbroth dilution method; type: functional
# Procedure, shortened: (§4)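 Broth microdilution per CLSI in Mueller-Hinton broth (MHB). Overnight cultures were adjusted to 0.5 McFarland in saline, diluted 1:50 in MHB, and added at about 5 × 10^5 CFU/mL final to equal volumes of 2-fold serial dilutions of agent. Incubation was 18 h at 37 °C. MIC was the lowest concentration with no visible turbidity, confirmed by absorbance at 590 nm.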
# Pseudomonas aeruginosa [8] = test: Potentiation of sulfamethoxazole-induced antibiotic activity against Pseudomonas aeruginosa PAO1 assessed as MIC fold reduction at 8 ug/ml after 18 hrs by microbroth dilution method; type: functional; settings: dose 8 µg/ml
# Escherichia coli [9] = test: Potentiation of linezolid-induced antibiotic activity against Escherichia coli ATCC 25922 assessed as MIC fold reduction at 8 ug/ml after 18 hrs by microbroth dilution method; type: functional; settings: dose 8 µg/ml; procedure, shortened: as §2
# Pseudomonas aeruginosa [10] = test: Antibacterial activity against […] Pseudomonas aeruginosa PAO1 assessed as reduction in bacterial growth after 18 hrs by microbroth dilution method; type: functional; procedure, shortened: as §4
# Acinetobacter baumannii [11] = test: Potentiation of trimethoprim-induced antibiotic activity against Acinetobacter baumannii ATCC 17978 assessed as MIC fold reduction at 8 ug/ml after 18 hrs by microbroth dilution method; type: functional; settings: dose 8 µg/ml
# Acinetobacter baumannii [12] = test: Potentiation of ciprofloxacin-induced antibiotic activity against Acinetobacter baumannii ATCC 17978 assessed as MIC fold reduction at 8 ug/ml after 18 hrs by microbroth dilution method; type: functional; settings: dose 8 µg/ml; procedure, shortened: as §2
# Enterobacter cloacae = test: Antibacterial activity against Enterobacter cloacae 121187 assessed as potentiation of cefiderocol antibacterial activity by measuring FIC after 18 hrs by microbroth dilution method; type: functional; procedure, shortened: as §1
# Acinetobacter baumannii [13] = test: Potentiation of minocycline-induced antibiotic activity against Acinetobacter baumannii ATCC 17978 assessed as MIC fold reduction at 8 ug/ml after 18 hrs by microbroth dilution method; type: functional; settings: dose 8 µg/ml; procedure, shortened: as §2
# Escherichia coli [14] = test: Potentiation of tobramycin-induced antibiotic activity against Escherichia coli ATCC 25922 assessed as MIC fold reduction at 8 ug/ml after 18 hrs by microbroth dilution method; type: functional; settings: dose 8 µg/ml
# Pseudomonas aeruginosa [15] = test: Antibacterial activity against MDR clinical isolate Pseudomonas aeruginosa PA262 assessed as reduction in bacterial growth after 18 hrs in presence of cefiderocol by microbroth dilution method; type: functional; procedure, shortened: as §3
# Pseudomonas aeruginosa [16] = test: Potentiation of tobramycin-induced antibiotic activity against Pseudomonas aeruginosa PAO1 assessed as MIC fold reduction at 8 ug/ml after 18 hrs by microbroth dilution method; type: functional; settings: dose 8 µg/ml
# Escherichia coli [17] = test: Antibacterial activity against Escherichia coli 107115 assessed as potentiation of cefiderocol antibacterial activity by measuring FIC after 18 hrs by microbroth dilution method; type: functional; procedure, shortened: as §1
# Pseudomonas aeruginosa [18] = test: Antibacterial activity against MDR clinical isolate Pseudomonas aeruginosa PA100036 assessed as potentiation of cefiderocol antibacterial activity by measuring FIC index after 18 hrs by microbroth dilution method; type: functional; procedure, shortened: as §3
# Acinetobacter baumannii [19] = test: Antibacterial activity against Acinetobacter baumannii ATCC 17978 assessed as reduction in bacterial growth after 18 hrs in presence of cefiderocol by microbroth dilution method; type: functional; procedure, shortened: as §1
# Acinetobacter baumannii [20] = test: Potentiation of sulfamethoxazole-induced antibiotic activity against Acinetobacter baumannii ATCC 17978 assessed as MIC fold reduction at 8 ug/ml after 18 hrs by microbroth dilution method; type: functional; settings: dose 8 µg/ml
# Pseudomonas aeruginosa [21] = test: Potentiation of chloamphenicol-induced antibiotic activity against Pseudomonas aeruginosa PAO1 assessed as MIC fold reduction at 8 ug/ml after 18 hrs by microbroth dilution method; type: functional; settings: dose 8 µg/ml; procedure, shortened: as §2
# Escherichia coli [22] = test: Potentiation of ceftazidime-induced antibiotic activity against Escherichia coli ATCC 25922 assessed as MIC fold reduction at 8 ug/ml after 18 hrs by microbroth dilution method; type: functional; settings: dose 8 µg/ml; procedure, shortened: as §2
# [23] = test system: Staphylococcus epidermidis; test: Antibacterial activity against methicillin-resistant Staphylococcus epidermidis 61589 assessed as reduction in bacterial growth after 18 hrs by microbroth dilution method; type: functional; procedure, shortened: as §4
# Pseudomonas aeruginosa [24] = test: Potentiation of minocycline-induced antibiotic activity against Pseudomonas aeruginosa PAO1 assessed as MIC fold reduction at 8 ug/ml after 18 hrs by microbroth dilution method; type: functional; settings: dose 8 µg/ml; procedure, shortened: as §2
structure (smiles),measurement,setting,value
NC[C@H]1O[C@H](O[C@H]2[C@H](OCCCCc3cn(-c4ccc(NC(=O)c5cc(Cl)ccc5O)cc4)nn3)[C@@H](O[C@H]3O[C@H](CO)[C@@H](O)[C@H](N)[C@H]3O)[C@H](N)C[C@@H]2N)[C@H](N)C[C@@H]1O,FIC,Acinetobacter baumannii [1],1
same,Activity,Pseudomonas aeruginosa [2],Active
same,MIC,Acinetobacter baumannii [3],0.25 µg/mL
same,Activity,Pseudomonas aeruginosa [4],Active
same,MIC,Pseudomonas aeruginosa [5],> 128 µg/mL
same,FIC,Pseudomonas aeruginosa [6],0.016
same,MIC,Pseudomonas aeruginosa [7],> 128 µg/mL
same,fold change (FC),Pseudomonas aeruginosa [8],4
same,fold change (FC),Escherichia coli [9],4
same,MIC,Pseudomonas aeruginosa [10],64 µg/mL
same,fold change (FC),Acinetobacter baumannii [11],4
same,fold change (FC),Acinetobacter baumannii [12],4
same,FIC,Enterobacter cloacae,1
same,fold change (FC),Acinetobacter baumannii [13],4
same,fold change (FC),Escherichia coli [14],4
same,MIC,Pseudomonas aeruginosa [15],1 µg/mL
same,fold change (FC),Pseudomonas aeruginosa [16],4
same,FIC,Escherichia coli [17],0.5
same,FIC,Pseudomonas aeruginosa [18],1
same,MIC,Acinetobacter baumannii [19],16 µg/mL
same,fold change (FC),Acinetobacter baumannii [20],4
same,fold change (FC),Pseudomonas aeruginosa [21],4
same,fold change (FC),Escherichia coli [22],4
same,MIC,[23],128 µg/mL
same,fold change (FC),Pseudomonas aeruginosa [24],4
